Compound activity: PubChem, Sanford-Burnham Center for Chemical Genomics
Shown are actives, neighbours in structure and some others; about 2.3% of the full set was active somewhere.
SUMO1 PPI mod = modulators of SUMO1 protein-protein interactions, primary screen, biochemical, uHTS | Small ubiquitin-related modifier 1 (Homo sapiens), P63165 | SUMO1 binding to a labelled peptide, TR-FRET, 1 h | actives 0.33% (n = 360,000) | inhibition, % at 20 µM; in the data active = inhibition above about 37%
Target sequence (P63165 whole entry, looked up): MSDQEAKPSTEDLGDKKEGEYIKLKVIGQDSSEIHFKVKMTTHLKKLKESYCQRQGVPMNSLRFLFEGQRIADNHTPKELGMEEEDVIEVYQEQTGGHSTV
LMPTP inh = LMPTP phosphatase inhibitors, primary screen, biochemical, fluorescence intensity, uHTS. recombinant LMPTP-A, OMFP fluorogenic substrate. Low molecular weight phosphotyrosine protein phosphatase (Homo sapiens), P24666. inhibition, % at 20 µM. actives 0.22% (n = 360,000);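 active = compounds that cut the enzyme signal by at least half of the control window in the single-dose screen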;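 note: plate controls were DMSO wells with enzyme plus substrate for no effect and substrate without enzyme for full effect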
Target sequence (P24666 whole entry, looked up): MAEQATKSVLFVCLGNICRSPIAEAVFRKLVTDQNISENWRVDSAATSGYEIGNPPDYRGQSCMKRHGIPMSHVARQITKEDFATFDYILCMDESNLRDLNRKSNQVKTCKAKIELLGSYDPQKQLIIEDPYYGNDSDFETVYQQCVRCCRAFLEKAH
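Test system: LMPTP-A phosphatase enzyme; input: 0.625 nM LMPTP-A final; reagent: OMFP substrate, 400 µM final; compound dosing: 20 µM single dose, 3% DMSO; incubation: 50 min dark incubation at room temperature; measured by: endpoint fluorescence intensity from OMFP dephosphorylation; measure: % inhibition relative to no-enzyme and uninhibited control wells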
Scp-1 inhibitor = Scp-1 phosphatase inhibitors, primary screen, biochemical, colorimetric, uHTS; Carboxy-terminal domain RNA polymerase II polypeptide A small phosphatase 1 (Homo …; Recombinant Scp1, phosphopeptide, malachite green phosphate absorbance; inhibition, % at 20 µM; actives 0.88% (n = 340,000);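 active = inhibition above about 50% at 20 µM, limit read from the data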;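 note: plate controls were DMSO wells with enzyme for no effect and wells lacking enzyme for full effect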
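Test system: SCP-1 phosphatase catalytic domain, residues 76-261 | Compound dosing: One concentration, 20 µM, with 1.0% DMSO | Schedule: 45 min room-temperature reaction, 5 min colour, 30 min stabiliser | Detection: Absorbance at 630 nm | Read-out basis: % inhibition of SCP-1 phosphate liberation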
Rpn11 inh = Rpn11 (PSMD14) deubiquitinase inhibitors, primary screen, biochemical, fluorescence polarization, uHTS. human 26S proteasome, Ub4-pepOG fluorescence polarization; 20S core pre-blocked with epoxomicin. inhibition, % at 20 µM. 26S proteasome non-ATPase regulatory subunit 14 (Homo sapiens), O00487. actives 0.59% (n = 360,000);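 active = inhibition at 20 µM, scaled to each plate's controls, above about 33%, limit read from the data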
Target sequence (O00487 whole entry, looked up): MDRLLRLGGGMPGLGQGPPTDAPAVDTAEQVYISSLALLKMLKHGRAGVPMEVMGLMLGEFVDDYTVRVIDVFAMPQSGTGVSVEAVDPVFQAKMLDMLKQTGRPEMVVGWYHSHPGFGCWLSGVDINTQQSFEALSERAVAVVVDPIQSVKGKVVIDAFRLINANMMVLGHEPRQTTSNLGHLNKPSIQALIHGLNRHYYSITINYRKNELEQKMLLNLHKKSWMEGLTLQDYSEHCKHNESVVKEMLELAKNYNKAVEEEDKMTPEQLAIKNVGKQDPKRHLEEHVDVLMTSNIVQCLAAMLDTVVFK
DNMT1 inh = human DNMT1 methyltransferase inhibitors, primary screen, biochemical, molecular beacon, fluorescence, HinP1I cleavage, uHTS | DNA (cytosine-5)-methyltransferase 1 (Homo sapiens), P26358 | inhibition (reported as % activation of signal), % at 10 µM | actives 0.83% (n = 360,000) | AID 588458, 2011; in the data active = inhibition above about 50%
STEP inh = STEP phosphatase inhibitors, primary screen, biochemical, fluorescence intensity, uHTS; Tyrosine-protein phosphatase non-receptor type 5 (Homo sapiens), P54829; recombinant STEP, OMFP fluorogenic substrate; inhibition, % at 20 µM; actives 0.25% (n = 360,000);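 active = inhibition at 20 µM, scaled per plate between control wells, above about 37%, limit read from the data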;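 note: 0% = DMSO with enzyme and substrate and 100% = substrate only without enzyme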
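Material: STEP (striatal-enriched tyrosine phosphatase) enzyme, cell-free; Compound dosing: 20 µM single dose in 1% DMSO; Technique: fluorescence read at 480 nm ex / 540 nm em; Times: reaction 20 min, ambient temperature; Medium: 50 mM Bis-Tris pH 6.0 with 2.5 mM DTT and 0.005% Tween 20; Also added: OMFP at 25 µM.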
Rpn11 inh conf = Rpn11 (PSMD14) deubiquitinase inhibitors, confirmation, biochemical, fluorescence polarization, single concentration; shares compounds with Rpn11 inh; actives 29% (n = 1,900); purified human 26S proteasome, Ub4-pepOG fluorescence polarization; proteasome pretreated with epoxomicin; inhibition, % at 20 µM; AID 602318, 2012
MMP-2 inh = MMP-2 enzyme inhibition, confirmation, counter-screen for RPN11 inhibitor project, biochemical, fluorescence, single concentration | shares compounds with Rpn11 inh | actives 4% (n = 1,900) | recombinant MMP-2, FRET peptide cleavage fluorescence | AID 602330, 2012 | inhibition, % at 20 µM;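 note: human MMP-2 activated beforehand with APMA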
Thrombin inh = bovine thrombin protease inhibition, confirmation, counter-screen for Rpn11 inhibitor project, biochemical, fluorescence polarization, single concentration; actives 13% (n = 1,900); inhibition, % at 20 µM; AID 602333, 2012; shares compounds with Rpn11 inh; bovine thrombin cleavage of Ub4-pepOG;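 active = mean inhibition at least 40% at 20 µM, or signal 3 deviations below plate average, so some actives read negative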;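 note: plate controls were thrombin with DMSO for no effect and buffer wells lacking thrombin for full effect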
Active calls of the source: *; . = not tested or not shown; + = active, no number. Cut-off read from the data, not from the text of the source, unless noted: active = inhibition above about 40%; inactive = the rest.

SMILES	SUMO1 PPI mod	LMPTP inh	Scp-1 inhibitor	Rpn11 inh	DNMT1 inh	STEP inh	Rpn11 inh conf	MMP-2 inh	Thrombin inh
COc1ccccc1NC(=O)Cn1c(C)nc2c(sc(=S)n2Cc2ccco2)c1=O	1	4	-4	58*	-6	1	7	-37	1
CCc1cc2c(SCc3nc4sc(C(C)=O)c(C)c4c(=O)[nH]3)ncnc2s1	-9	-1	-5	65*	-5	-1	77*	55*	46*
Cc1ccc(NC(=O)C2CCN(S(=O)(=O)c3ccc4c(c3)NC(=O)C(C)S4)CC2)cc1Cl (stereo unspecified)	2	3	-11	42*	-13	-2	44*	1	35
CCOP(=O)(c1ccccc1)c1nc(-c2ccc(F)cc2)oc1N1CCCCC1 (stereo unspecified)	2	-1	2	126*	-4	0	-6	-20	-16
NS(=O)(=O)c1ccc(CCNS(=O)(=O)c2ccc(Cl)nc2)cc1	-3	2	-7	-4	1	3	.	.	.
COCC(=O)OCC(=O)N1N=C(c2ccc(Cl)cc2)CC1c1ccco1 (stereo unspecified)	-8	-1	-4	2	4	-3	.	.	.
CC(C)N1CCc2c(sc(NC(=O)c3cc4cc([N+](=O)[O-])ccc4s3)c2C(N)=O)C1	2	42	-1	66*	-13	1	22	15	-11
FC(F)(F)c1nc(SCc2ccccc2)n[nH]1	5	-4	-7	-3	3	2	.	.	.
CC(=O)N(CCCN1CCOCC1)Cc1ccncc1	-5	-13	0	40*	-3	2	-6	0	-10
CCOc1ccc(N2CC(O)=C(c3nc4ccccc4c(=O)[nH]3)C2=N)cc1	29	0	-2	6	25	6	.	.	.
Cc1c(Cl)cccc1NS(=O)(=O)c1c(C(=O)N2CCOCC2)c(C)n(C)c1C	1	-1	1	-11	2	-2	.	.	.
N#CCCn1cc(C(=O)N2CCOCC2)c(-c2ccc3c(c2)OCCO3)n1	1	-1	1	1	-2	-2	.	.	.
CCNC(=O)C1(C)CCCN(C(=O)/C=C/c2ccccc2)C1 (stereo unspecified)	-8	4	.	-2	2	2	.	.	.
CCSc1nc2sc3c(c2c(=O)n1-c1ccccc1)CCN(C)C3	-21	4	-1	53*	6	3	7	-12	14
COc1cccc(/C=N/NC(=O)c2cc3cc([N+](=O)[O-])ccc3s2)c1O	0	88*	45	62*	99*	97*	34	-23	-19
COc1ccc(CNC(=S)NC(C)CCc2ccccc2)cc1 (stereo unspecified)	-4	0	-7	-4	-2	3	.	.	.
CCN(CC)C(=O)CSc1ncnc2sccc12	4	-1	-10	-1	2	-1	.	.	.
CCCCN(C(=O)c1ccc2c(c1)S(=O)(=O)N=C1CCCCCN12)c1c(N)n(CCCC)c(=O)[nH]c1=O	-2	-1	-1	-4	11	-1	.	.	.
CC(CSc1nc2ccccc2s1)Cn1c(N2CCCC2)nc2c1c(=O)[nH]c(=O)n2C (stereo unspecified)	4	-2	-8	34*	3	-3	11	37	8
O=C(CSc1nc(-c2ccccc2)c(-c2ccccc2)[nH]1)N1CCN(S(=O)(=O)c2ccccc2)CC1	2	2	3	+	-7	-1	-3	-5	6
COCCCn1c(N)c(-c2nc3ccccc3n2C)c2nc3ccccc3nc21	-4	2	-4	37	2	-5	.	.	.
Cc1ccc(-c2nc(NCCCO)c3ccccc3n2)cc1	21	48	-6	-2	7	-6	.	.	.
Oc1ccc(/C=N/NC(=S)N2CCOCC2)cc1	2	-1	-6	2	0	0	.	.	.
CCOC(=O)c1cc2c(=Cc3ccc(N(C)C)cc3)c3ccccc3n2[n+]1C	-36	29	17	43*	10	10	27	-48	18
Cc1ccc(-c2nn(-c3cccc(F)c3)cc2CNCc2cccnc2)o1	-4	6	5	48*	-10	12	24	-13	21
SMILES	SUMO1 PPI mod	LMPTP inh	Scp-1 inhibitor	Rpn11 inh	DNMT1 inh	STEP inh	Rpn11 inh conf	MMP-2 inh	Thrombin inh
CCN(CC)CCN(C(=O)c1ccc2c(c1)CCCC2)c1nc2c(C)cccc2s1	2	2	3	0	0	2	.	.	.
O=C(NCCCN1CCCCCC1)c1ccc2c(Cl)c3c(nc2c1)CCCC3	-8	5	3	75*	-5	-1	-15	21	-25
Cc1ccnc(NS(=O)(=O)c2ccc(NC(=O)c3cc(-c4ccc(Br)cc4)nc4ccccc34)cc2)n1	-1	2	-7	38*	0	-3	18	10	8
CC(C)n1cnnc1SCC(=O)NC(=O)c1ccccc1	3	-1	-6	-1	0	3	.	.	.
CC(=O)N1CCOc2ccc(S(=O)(=O)NCc3ccc(C)cc3)cc21	2	1	-9	-4	1	-4	.	.	.
O=C1COc2ccc(C(=O)COC(=O)c3ccco3)cc2N1	-4	2	-8	-6	2	0	.	.	.
